Laboratory results reported in ChEMBL document CHEMBL4359873, “Benzothienoquinazolinones as new multi-target scaffolds: Dual inhibition of human Topoisomerase I and tubulin polymerization” (Eur J Med Chem, 2019).
The source made the active and inactive calls. The calls are words filed in the database; no cut-off is given here.

Columns and labels:
[1] = tested on: MCF-10A; experiment: Cytotoxicity against human MCF10A cells assessed as reduction in cell viability after 72 hrs by MTT assay; format: cell-based
Method in brief: (§1)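 Cells seeded, grown 24 h in full medium, then serum-starved 24 h before compound exposure. Six concentrations (0.1, 1, 10, 20, 40, 100 µM) tested in triplicate; MTT absorbance read at 570 nm; results as % of basal, IC50 calculated. Means ± standard deviations. MCF-7 in DMEM-F12 with 5% NCS, MDA-MB-231 with 5% FBS, MCF-10A with 5% horse serum plus hEGF, insulin, hydrocortisone, cholera enterotoxin; 37 °C, 5% CO2.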

[2] = tested on: MCF7; experiment: Antiproliferative activity against ER-alpha positive human MCF7 cells assessed as reduction in cell viability after 72 hrs by MTT assay; format: functional, cell-based; conditions: MCF7, 72 h; method in brief: as §1
[3] = tested on: MDA-MB-231; experiment: Antiproliferative activity against triple negative human MDA-MB-231 cells assessed as reduction in cell viability after 72 hrs by MTT assay; format: functional, cell-based; conditions: MDA-MB-231, 72 h; method in brief: as §1
[4] = molecular target: T1, Tubulin (Bos taurus) (UniProt Q6B856+Q862L2+Q862F3); experiment: Inhibition of bovine tubulin at 10 uM assessed as tubulin heterodimers assembly to form microtubule by measuring OD at 350nm in presence of GTP measured every 30 secs for 90 mins by turbidimetric assay; format: protein assay
Method in brief: (§2)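 Kit-based assay: 60 µM tubulin in 1x PB-GTP with compound at 10 µM final (DMSO vehicle control), 37 °C, 10 s shaking before each reading. Turbidity read at 350 nm every 30 s for 90 min. Paclitaxel and Vinblastine at 10 µM final as stabilizing and destabilizing references.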

[5] = molecular target: T1, Tubulin (Bos taurus); experiment: Inhibition of bovine tubulin assessed as decrease in tubulin polymerization gradually followed by steady state decrease measured after 30 mins by turbidimetric assay; format: protein assay; method in brief: as §2
[6] = molecular target: DNA topoisomerase 2-alpha (Homo sapiens) (UniProt P11388); experiment: Inhibition of human topoisomerase 2 mediated decatenation at 50 uM using kinetoplast DNA as susbtrate after 1 hr by ethidium bromide staining based agarose gel electrophoresis
Method in brief: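 Decatenation in 20 µL with 0.2 µg kinetoplast DNA and 3 units hTopo II; compounds at 50 µM, 1 h at 37 °C.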

[7] = molecular target: DNA topoisomerase 2-alpha (Homo sapiens) (UniProt P11388); experiment: Inhibition of human topoisomerase 2 mediated decatenation up to 100 uM using kinetoplast DNA as susbtrate after 1 hr by ethidium bromide staining based agarose gel electrophoresis
[8] = molecular target: T2, DNA topoisomerase 1 (Homo sapiens) (UniProt P11387); experiment: Inhibition of recombinant human topoisomerase 1 mediated DNA relaxation assessed as uncleaved plasmid DNA at 50 uM using supercoiled pHOT1 plasmid as substrate after 1 hr by ethidium bromide staining based agarose gel electrophoresis
T2 sequence (whole entry): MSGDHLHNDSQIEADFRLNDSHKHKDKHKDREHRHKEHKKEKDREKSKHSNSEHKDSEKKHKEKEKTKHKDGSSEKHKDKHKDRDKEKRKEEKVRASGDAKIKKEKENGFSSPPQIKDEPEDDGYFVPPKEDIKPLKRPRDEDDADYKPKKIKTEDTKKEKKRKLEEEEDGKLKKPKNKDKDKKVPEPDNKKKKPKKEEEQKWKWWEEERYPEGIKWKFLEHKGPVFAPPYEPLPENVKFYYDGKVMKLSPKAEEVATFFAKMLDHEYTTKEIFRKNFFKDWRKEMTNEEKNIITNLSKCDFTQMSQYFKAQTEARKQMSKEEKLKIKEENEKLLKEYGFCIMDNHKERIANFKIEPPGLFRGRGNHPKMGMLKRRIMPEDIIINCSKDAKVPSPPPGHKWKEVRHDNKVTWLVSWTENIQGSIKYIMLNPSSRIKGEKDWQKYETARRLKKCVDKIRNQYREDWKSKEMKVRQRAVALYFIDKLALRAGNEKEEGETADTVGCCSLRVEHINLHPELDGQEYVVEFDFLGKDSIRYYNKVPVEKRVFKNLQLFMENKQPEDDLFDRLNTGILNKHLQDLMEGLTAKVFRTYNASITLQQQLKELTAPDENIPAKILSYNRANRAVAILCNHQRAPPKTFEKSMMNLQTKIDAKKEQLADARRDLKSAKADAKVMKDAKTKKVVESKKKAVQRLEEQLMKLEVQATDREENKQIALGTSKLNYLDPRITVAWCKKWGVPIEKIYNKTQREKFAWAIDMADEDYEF
Method in brief: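 Relaxation in 20 µL: 0.25 µg supercoiled pHOT1 in TE buffer, 2 units recombinant hTopo I, compound at 50 µM final, 1 h at 37 °C. Run on 1% agarose in 1x TAE without EB, then stained 30 min with EB (0.5 µg/mL), washed 15 min in water, viewed under UV. Three repeats.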

[9] = molecular target: T1, Tubulin (Bos taurus); experiment: Inhibition of bovine tubulin assessed as decrease in tubulin polymerization gradually followed by steady state decrease measured after 15 mins by turbidimetric assay; format: protein assay; method in brief: as §2

DNA topoisomerase 2-alpha (Homo sapiens), sequence (P11388 whole entry): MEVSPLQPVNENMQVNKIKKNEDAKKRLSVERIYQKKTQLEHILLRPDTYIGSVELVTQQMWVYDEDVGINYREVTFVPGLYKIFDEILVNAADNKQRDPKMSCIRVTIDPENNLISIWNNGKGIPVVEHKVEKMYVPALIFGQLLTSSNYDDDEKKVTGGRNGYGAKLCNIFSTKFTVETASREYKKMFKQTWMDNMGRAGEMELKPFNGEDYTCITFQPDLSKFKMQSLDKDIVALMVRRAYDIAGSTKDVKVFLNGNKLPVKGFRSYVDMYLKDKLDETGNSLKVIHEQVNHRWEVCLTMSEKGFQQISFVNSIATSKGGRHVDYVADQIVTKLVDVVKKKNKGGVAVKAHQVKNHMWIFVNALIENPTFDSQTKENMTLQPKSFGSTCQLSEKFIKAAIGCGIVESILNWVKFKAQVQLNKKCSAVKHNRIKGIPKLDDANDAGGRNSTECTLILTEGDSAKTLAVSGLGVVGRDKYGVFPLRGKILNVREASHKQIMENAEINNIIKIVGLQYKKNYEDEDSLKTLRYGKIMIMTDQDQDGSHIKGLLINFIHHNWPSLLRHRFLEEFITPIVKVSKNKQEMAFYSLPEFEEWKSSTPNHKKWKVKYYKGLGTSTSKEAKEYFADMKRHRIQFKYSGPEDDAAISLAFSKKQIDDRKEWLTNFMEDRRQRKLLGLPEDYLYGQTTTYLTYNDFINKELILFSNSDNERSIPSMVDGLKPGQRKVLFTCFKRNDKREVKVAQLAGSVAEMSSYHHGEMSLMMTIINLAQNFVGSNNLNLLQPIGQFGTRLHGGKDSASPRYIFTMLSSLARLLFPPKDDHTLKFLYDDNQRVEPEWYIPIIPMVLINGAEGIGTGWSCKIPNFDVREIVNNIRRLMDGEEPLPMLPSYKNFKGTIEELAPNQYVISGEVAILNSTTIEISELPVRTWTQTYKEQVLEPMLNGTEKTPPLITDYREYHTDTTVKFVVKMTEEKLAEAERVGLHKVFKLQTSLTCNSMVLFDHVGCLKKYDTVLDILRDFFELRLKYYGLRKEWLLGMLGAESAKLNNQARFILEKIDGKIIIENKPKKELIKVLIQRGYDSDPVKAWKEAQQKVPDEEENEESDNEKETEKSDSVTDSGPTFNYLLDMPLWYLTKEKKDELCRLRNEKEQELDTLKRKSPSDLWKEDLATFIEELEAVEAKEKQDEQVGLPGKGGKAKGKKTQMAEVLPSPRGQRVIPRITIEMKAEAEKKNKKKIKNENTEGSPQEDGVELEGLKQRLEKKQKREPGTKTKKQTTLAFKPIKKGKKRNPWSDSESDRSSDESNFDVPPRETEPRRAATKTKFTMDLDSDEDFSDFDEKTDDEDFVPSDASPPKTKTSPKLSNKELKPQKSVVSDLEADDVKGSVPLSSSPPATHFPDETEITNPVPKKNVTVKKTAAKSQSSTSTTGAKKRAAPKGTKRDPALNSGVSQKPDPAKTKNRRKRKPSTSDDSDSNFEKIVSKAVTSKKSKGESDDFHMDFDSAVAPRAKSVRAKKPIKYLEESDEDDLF

Row | Compound | IC50 [1] [µM] | IC50 [2] [µM] | IC50 [3] [µM] | OD [4] | inhibition [5] | inhibition [6] | inhibition [7] | inhibition [8] | inhibition [9]
1 | O=c1[nH]c(NC2CCCC2)nc2ccc3c4ccccc4sc3c12 | > 100 | 45.6 | 5.59 |  |  |  |  |  | 
2 | CC(=O)O[C@H]1C(=O)[C@@]2(C)[C@H]([C@H](OC(=O)c3ccccc3)[C@]3(O)C[C@H](OC(=O)[C@H](O)[C@@H](NC(=O)c4ccccc4)c4ccccc4)C(C)=C1C3(C)C)[C@]1(OC(C)=O)CO[C@@H]1C[C@@H]2O |  |  |  | 0.52 |  |  |  |  | 
3 | CC[C@]1(O)C[C@@H]2CN(CCc3c([nH]c4ccccc34)[C@@](C(=O)OC)(c3cc4c(cc3OC)N(C)[C@H]3[C@@](O)(C(=O)OC)[C@H](OC(C)=O)[C@]5(CC)C=CCN6CC[C@]43[C@@H]65)C2)C1 [VINBLASTINE] | 25.9 | 15 |  | 0.2 |  |  |  |  | 
4 | O=c1[nH]c(N2CCOCC2)nc2ccc3c4ccccc4sc3c12 | > 100 | 21.2 | 9.43 |  |  |  |  |  | 
5 | CCCN(CCC)c1nc2ccc3c4ccccc4sc3c2c(=O)[nH]1 | > 100 | 42 | 4.69 | 0.26 | Active | inactive | inactive |  | 
6 | CCCNc1nc2ccc3c4ccccc4sc3c2c(=O)[nH]1 | > 100 | 40.7 | 3.88 | 0.24 |  | inactive | inactive | Active | Active
7 | CCCCNc1nc2ccc3c4ccccc4sc3c2c(=O)[nH]1 | > 100 | 74.5 | 38.9 |  |  |  |  |  | 
8 | Cc1c2ccncc2c(C)c2c1[nH]c1ccccc12 [ELLIPTECINE] | 1.2 |  | 1.85 |  |  |  |  | Active | 
9 | CCCCCN(CCCCC)c1nc2ccc3c4ccccc4sc3c2c(=O)[nH]1 | > 100 | 75.2 | 42.4 |  |  |  |  |  | 
